Measurements taken from ChEMBL document CHEMBL1130029 (J Med Chem, 1997).
“And” between values parts separate entries of the source, which are not always exact repeats. Equal entries are not always repeated.

Assays:
[1] = Oral bioavailability in Rhesus monkey (dose 16 mg/kg); type: ADME, organism-based, Macaca mulatta; settings: in vivo
Procedure, shortened: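 Two female and two male rhesus monkeys were dosed orally (16 mg/kg) and then iv (1 mg/kg) after a 2-week washout. Plasma was sampled from 1 min to 8 h, extracted liquid-liquid into benzene or cyclohexane, and quantified by reverse-phase HPLC (detection limit 10 ng/mL). AUC was calculated by the trapezoidal rule, and bioavailability = (AUCpo/dose)/(AUCiv/dose) × 100.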

[2] = tested on: Rhesus monkey; experiment: In vivo plasma levels in Rhesus monkey was determined at a dose of 8 mg/kg administered orally; type: functional, organism-based; set-up: dose 8 mg/kg; settings: Cercopithecidae
[3] = tested on: Rhesus monkey; experiment: In vivo plasma levels in Rhesus monkey was determined at a dose of 8 mg/kg administered orally; none detected; type: functional, organism-based; set-up: dose 8 mg/kg; settings: Cercopithecidae
[4] = tested on: Human rhinovirus sp.; experiment: Compound was tested for resistance (survivors(%)) by extended cycle replication assay conducted in 1 ug/mL Enviroxime.(3A amino acid substitution Ile 42 to Val); type: functional
Procedure, shortened: (§1)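 Values are expressed relative to a no-drug control. Mutants of rhinovirus 14 were isolated, sequenced and assayed for resistance by earlier-reported procedures.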

[5] = tested on: Human rhinovirus sp.; experiment: Compound was tested for resistance (survivors(%)) by extended cycle replication assay conducted in 1 ug/mL Enviroxime.(3A amino acid substitution Gly 72 to Ser); type: functional; procedure, shortened: as §1
[6] = tested on: Human rhinovirus sp.; experiment: Compound was tested for resistance (survivors(%)) by extended cycle replication assay conducted in 1 ug/mL Enviroxime.(3A amino acid substitution Ile 77 to Val).; type: functional; procedure, shortened: as §1
[7] = tested on: Human rhinovirus sp.; experiment: Compound was tested for resistance (survivors(%)) by extended cycle replication assay conducted in 1 ug/mL Enviroxime.(3A amino acid substitution Glu 51 to Val); type: functional; procedure, shortened: as §1
[8] = tested on: Human rhinovirus sp.; experiment: Compound was tested for resistance (survivors(%)) by extended cycle replication assay conducted in 1 ug/mL Enviroxime.(3A amino acid substitution Ile 32 to Val); type: functional; procedure, shortened: as §1
[9] = tested on: Human rhinovirus sp.; experiment: Compound was tested for resistance (survivors(%)) by extended cycle replication assay conducted in 1 ug/mL Enviroxime.(3A amino acid substitution Asp 28 to Tyr).; type: functional; procedure, shortened: as §1
[10] = tested on: Human rhinovirus sp.; experiment: Compound was tested for resistance (survivors(%)) by extended cycle replication assay conducted in 1 ug/mL Enviroxime.(3A amino acid substitution Glu 34 to Val).; type: functional; procedure, shortened: as §1
[11] = tested on: Human rhinovirus sp.; experiment: Compound was tested for resistance (survivors(%)) by extended cycle replication assay conducted in 1 ug/mL Enviroxime.(3A amino acid substitution Met 54 to Ile); type: functional; procedure, shortened: as §1
[12] = tested on: Human rhinovirus sp.; experiment: Compound was tested for resistance (survivors(%)) by extended cycle replication assay conducted in 1 ug/mL Enviroxime. wild type; type: functional; procedure, shortened: as §1
[13] = organism: Canis familiaris; experiment: In vitro hepatic microsomal metabolism in dog; type: functional; settings: Canis lupus familiaris, Liver
Procedure, shortened: (§2)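 Microsomes from F344 rat, beagle dog, cynomolgus monkey or pooled human were incubated at 37 °C in a shaking bath. The oxidative arm used pH 7.4 Tris with NADPH and was run 3 h. The glucuronidation arm used pH 7.4 Tris-Brij with MgCl2 and UDPGA and was run 1 h. Compound was added from an acetone stock. Reactions were stopped with chilled acetonitrile, and unincubated controls were compared. Remaining parent was measured by HPLC.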

[14] = tested on: Monkey; experiment: In vitro hepatic microsomal metabolism in monkey; type: functional; settings: Cercopithecidae, Liver; procedure, shortened: as §2
[15] = organism: Mus musculus; experiment: In vitro hepatic microsomal metabolism in mouse; type: functional; settings: Liver
[16] = organism: Homo sapiens; experiment: In vitro hepatic microsomal metabolism in human; type: functional; settings: Liver; procedure, shortened: as §2
[17] = organism: Rattus norvegicus; experiment: In vitro hepatic microsomal metabolism in rat; type: functional; settings: Liver; procedure, shortened: as §2
[18] = organism: Rattus norvegicus; experiment: In vitro hepatic microsomal metabolism in rat.; type: functional; settings: Liver; procedure, shortened: as §2
[19] = organism: Mus musculus; experiment: In vitro Hepatic microsomal metabolism in mouse; type: functional; settings: Liver
[20] = tested on: rhinovirus B14; experiment: % survivors was determined against mutants of human rhinovirus 14 by extended cycle replication assay in 1 ug/mL enviroxime; type: functional; procedure, shortened: as §1
[21] = tested on: Human rhinovirus sp.; experiment: (§3) % survivors was determined against mutants of human rhinovirus 14 by extended cycle replication assay in 1 ug/mL enviroxime by different amino acid substitution; type: functional; procedure, shortened: as §1
[22] = tested on: rhinovirus B14; experiment: as §3; type: functional; procedure, shortened: as §1
[23] = tested on: rhinovirus B14; experiment: % survivors was determined against mutants of human rhinovirus 14 by extended cycle replication assay in 1 ug/mL enviroxime by different amino acid substitution by different amino acid substitution; type: functional; procedure, shortened: as §1

SMILES: C#C/C=C(\c1ccc([S+](C)[O-])cc1)c1ccc2nc(N)n(S(=O)(=O)C(C)C)c2c1 (configuration not stated)
- bioavailability [1]: 3%

SMILES: C#C/C=C(\c1ccccc1)c1ccc2nc(N)n(S(=O)(=O)C(C)C)c2c1
- Plasma concentration [2]: 70 ng/mL
- bioavailability [1]: 9%

SMILES: C=C/C=C(\c1ccccc1)c1ccc2nc(N)n(S(=O)(=O)C(C)C)c2c1
- Plasma concentration [3]: none detected

SMILES: C#C/C=C(\c1ccc(SC)cc1)c1ccc2nc(N)n(S(=O)(=O)C(C)C)c2c1
- bioavailability [1]: 5%

SMILES: C#C/C=C(\c1ccc(OC)cc1)c1ccc2nc(N)n(S(=O)(=O)C(C)C)c2c1
- Survivors [4]: 5.6%
- Survivors [5]: 6.8%
- Survivors [6]: 2.2%
- Survivors [7]: 3.8%
- Survivors [8]: 2.3%
- Survivors [9]: 4.7%
- Survivors [10]: 5%
- Survivors [11]: 3.5%
- bioavailability [1]: 5%
- Survivors [12]: 0.05%

SMILES: C#C/C=C(\c1ccc(OCC)cc1)c1ccc2nc(N)n(S(=O)(=O)C(C)C)c2c1
- bioavailability [1]: 4%

SMILES: C#C/C=C(\c1ccc(F)cc1)c1ccc2nc(N)n(S(=O)(=O)C(C)C)c2c1
- Metabolism [13]: 31%
- Metabolism [14]: 37%
- Metabolism [15]: 13%
- Metabolism [16]: 12%
- Metabolism [17]: 29%
- bioavailability [1]: 23%

SMILES: C/C=C(\c1ccccc1)c1ccc2nc(N)n(S(=O)(=O)C(C)C)c2c1 [ENVIRADENE]
- Metabolism [13]: 40%
- Metabolism [14]: 88%
- Metabolism [16]: 73%
- Plasma concentration [2]: 14 ng/mL
- Plasma concentration ([2]; tested as the 2H-labelled form): 10 ng/mL
- Metabolism [18]: 27%
- Metabolism [19]: 36%

SMILES: CC(C)S(=O)(=O)n1c(N)nc2ccc(/C(=N/O)c3ccccc3)cc21 [ENVIROXIME]
- Survivors [4]: 1.7%
- Survivors [20]: 0.6% and 2.1%
- Metabolism [13]: 37%
- Survivors [5]: 4.9%
- Metabolism [14]: 80%
- Survivors [6]: 0.7%
- Metabolism [15]: 24%
- Survivors [7]: 1.3%
- Metabolism [16]: 98%
- Survivors [8]: 0.7%
- Metabolism [17]: 39%
- Survivors [9]: 2%
- Survivors [10]: 1.5%
- Survivors [21]: 1.1% and 0.03%
- Survivors [22]: 5.5%
- Survivors [23]: 1.5%
- Survivors [11]: 1.9%
- Survivors [12]: 0.07%
